# Activity calls are given as the source filed them. The calls are words filed in the database; no cut-off is given here.
# Tests used:
# [1] = system: L1210; assay: Inhibition of [3H]thymidine uptake in L1210 cells at 10 uM; format: functional; conditions: Mus musculus
# Procedure, shortened: (§1)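 ³H-thymidine uptake into L1210 leukaemia cells measured by a modified rapid-mixing technique with inhibitor-stop. Values are mean ± SD of three or more separate determinations. IC50 is interpolated from concentration–inhibition curves.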
# [2] = system: L1210; assay: Inhibition of [3H]thymidine uptake in L1210 cells at 1 uM; format: functional; conditions: Mus musculus; procedure, shortened: as §1
# [3] = system: L1210; assay: Tested for the reduction in inhibition of [3H]thymidine uptake in L1210 cells in the presence of 5 mg/mL human AGP; format: functional, Mus musculus
# Procedure, shortened: (§2)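 Rapid-mixing, inhibitor-stop ³H-thymidine uptake into L1210 leukaemia cells run with 5 mg/mL human AGP present. Values are mean ± SD of three or more separate determinations. Significance of the difference from inhibition without AGP is taken at p ≤ 0.05.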
# [4] = system: L1210; assay: Inhibition of [3H]thymidine uptake in L1210 cells in the presence of 5 mg/mL human AGP at 1 uM; format: functional, Mus musculus; procedure, shortened: as §2
# [5] = system: L1210; assay: Inhibition of [3H]-thymidine uptake in L1210 cells in the presence of 5 mg/mL human AGP at 10 uM; format: functional, Mus musculus; procedure, shortened: as §2
# [6] = system: L1210; assay: Inhibition of [3H]thymidine uptake in L1210 cells; format: functional, cell-based; conditions: Mus musculus; procedure, shortened: as §1
# [7] = system: L1210; assay: Compound was tested for the inhibition of [3H]thymidine uptake in L1210 cells at 100 uM; format: functional; conditions: Mus musculus; procedure, shortened: as §1
# [8] = system: L1210; assay: Compound was tested for the inhibition of [3H]thymidine uptake in L1210 cells at 0.1 uM; format: functional; conditions: Mus musculus; procedure, shortened: as §1
SMILES,inhibition at 10 µM [1],inhibition at 1 µM [2],Reduction [3],Inhibition [4],IC50 [6],other results
CC(C)Oc1nc(N2CCCCC2)c2nc(OC(C)C)nc(N3CCCCC3)c2n1,23%,–,–,–,–,–
COc1ccc(CN(C)c2nc(NCC(C)O)nc3c(N(C)Cc4ccc(OC)cc4)nc(NCC(C)O)nc23)cc1 (stereo not given),–,39%,86%,5%,–,–
COc1ccc(CNc2nc(OCCCO)nc3c(NCc4ccc(OC)c(OC)c4)nc(OCCCO)nc23)cc1OC,–,71%,34%,47%,–,–
COCC(COc1nc(N2CCCCC2)c2nc(OCC(COC)OC)nc(N3CCCCC3)c2n1)OC (stereo not given),87%,38%,36%,–,1.88 µM,Inhibition [5]: 56%
COCC(C)Oc1nc(N2CCCCC2)c2nc(OC(C)COC)nc(N3CCCCC3)c2n1 (stereo not given),62%,–,–,–,–,inhibition at 100 µM [7]: 96%
OCCN(CCO)c1nc(N2CCCCC2)nc2c(N(CCO)CCO)nc(N3CCCCC3)nc12,74%,34%,–,–,–,–
COCCN(CCOC)c1nc(N2CCCCC2)c2nc(N(CCOC)CCOC)nc(N3CCCCC3)c2n1,86%,29%,50%,–,2.07 µM,–
OCC(O)CNc1nc(N2CCCCC2)c2nc(NCC(O)CO)nc(N3CCCCC3)c2n1 (stereo not given),55%,18%,64%,–,3.7 µM,Inhibition [5]: 20%
OCCN(CCO)c1nc(NCc2ccc3c(c2)OCO3)c2nc(N(CCO)CCO)nc(NCc3ccc4c(c3)OCO4)c2n1,–,73%,36%,47%,–,–
COc1ccc(CNc2nc(NCCO)nc3c(NCc4ccc(OC)cc4)nc(NCCO)nc23)cc1,–,56%,40%,35%,0.93 µM,inhibition at 0.1 µM [8]: 10%
COc1ccc(CNc2nc(N(CCO)CCO)nc3c(NCc4ccc(OC)c(OC)c4)nc(N(CCO)CCO)nc23)cc1OC,98%,73%,25%,53%,0.27 µM,–
c1ccc(CNc2ncnc3c(NCc4ccccc4)ncnc23)cc1,40%,–,–,–,–,–
COCCOc1nc(NCc2ccccc2)c2nc(OCCOC)nc(NCc3ccccc3)c2n1,78%,31%,–,–,2.4 µM,–
OCC(O)COc1nc(N2CCCCC2)c2nc(OC[C@H](O)CO)nc(N3CCCCC3)c2n1 (stereo not given in full),32%,–,–,–,–,inhibition at 100 µM [7]: 87%
COc1ccc(CNc2nc(OCCO)nc3c(NCc4ccc(OC)c(OC)c4)nc(OCCO)nc23)cc1OC,–,56%,46%,30%,–,–
OCCN(CCO)c1nc(NCc2ccc(Cl)cc2)c2nc(N(CCO)CCO)nc(NCc3ccc(Cl)cc3)c2n1,92%,53%,–,–,1.1 µM,–
c1nc(N2CCCCC2)c2ncnc(N3CCCCC3)c2n1,–,–,–,–,–,inhibition [7]: inactive
CC1(C)OC[C@H](COc2nc(N3CCCCC3)c3nc(OC[C@H]4COC(C)(C)O4)nc(N4CCCCC4)c3n2)O1,87%,47%,29%,–,1.1 µM,Inhibition [5]: 62%
COc1ccc(CN(C)c2nc(NCCO)nc3c(N(C)Cc4ccc(OC)c(OC)c4)nc(NCCO)nc23)cc1OC,84%,57%,–,–,–,–
COc1ccc(CNc2nc(OC[C@@H](C)O)nc3c(NCc4ccc(OC)cc4)nc(OC[C@H](C)O)nc23)cc1,–,68%,–,–,–,–
OCCOc1nc(N2CCCCC2)c2nc(OCCO)nc(N3CCCCC3)c2n1,–,13%,–,–,6.3 µM,–
Clc1nc(Cl)c2nc(Cl)nc(Cl)c2n1,–,–,–,–,–,inhibition [7]: inactive
C[C@H](O)COc1nc(N2CCCCC2)c2nc(OC[C@@H](C)O)nc(N3CCCCC3)c2n1,92%,47%,55%,20%,0.9 µM,–
CC(O)CNc1nc(NCc2ccccc2)c2nc(NCC(C)O)nc(NCc3ccccc3)c2n1 (stereo not given),84%,33%,–,–,3 µM,–
COc1ccc(CN(C)c2nc(N(CCO)CCO)nc3c(N(C)Cc4ccc(OC)cc4)nc(N(CCO)CCO)nc23)cc1,–,71%,46%,40%,0.84 µM,inhibition at 0.1 µM [8]: 27%
COc1ccc(CNc2nc(NCC(C)O)nc3c(NCc4ccc(OC)cc4)nc(NCC(C)O)nc23)cc1 (stereo not given),–,58%,45%,32%,0.7 µM,inhibition at 0.1 µM [8]: 21%
COc1ccc(CNc2nc(NCCO)nc3c(NCc4ccc(OC)c(OC)c4)nc(NCCO)nc23)cc1OC,–,62%,23%,44%,0.5 µM,inhibition at 0.1 µM [8]: 29%

# Source: ChEMBL document CHEMBL1138764, “Resistance-modifying agents. 11.(1) Pyrimido[5,4-d]pyrimidine modulators of antitumor drug activity. Synthesis and structure-activity relationships for nucleoside transport inhibition and binding to alpha1-acid glycoprotein” (J Med Chem, 2004)
